Data as given in ChEMBL document CHEMBL1806413, “New C-23 modified of silybin and 2,3-dehydrosilybin: synthesis and preliminary evaluation of antioxidant properties” (Bioorg Med Chem Lett, 2011).
Calls of active or inactive are those of the source. No cut-off for these calls is given here.

How the values were obtained:
[1] = system: Rat1; assay: Cytotoxicity against rat immortalized Rat1 cells assessed as reduction of cell viability at 30 uM after 48 hrs by MTT assay; assay type: cell-based; conditions: rat1, 48 h
How it was run: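 Exponentially growing rat fibroblasts given compound at 30 μM; viability assessed by MTT test after 48 h.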

[2] = system: Rat1; assay: Antioxidant activity in rat immortalized Rat1 cells assessed as inhibition of hydrogen peroxide-induced reactive oxygen species production by measuring conversion of 2',7'-dichlorofluorescin diacetate into 2',7'-dichlorofluorescein at 30 uM treated 48 hrs before H2O2 challenge measured after 15 mins by fluorescence assay; assay type: functional, cell-based
How it was run: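 Immortalized rat fibroblasts pre-treated 48 h with compound (30 μM), then exposed to 100 μM H2O2 for 15 min; intracellular ROS read as DCF fluorescence from DCFH-DA oxidation. Basal (no H2O2) levels also measured. Values expressed as % of fluorescence in untreated control cells (set at 100).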

[3] = system: Rat1; assay: Cytotoxicity against rat immortalized Rat1 cells after 48 hrs by MTT assay; assay type: cell-based; conditions: for IC50: Rattus norvegicus, Rat1, 48 h; for Activity: rat, rat1, 48 h

Row | SMILES | Activity [1] | inhibition [2] | IC50 [3] [µM] | Activity [3]
1 | COc1cc(C2Oc3cc(-c4oc5cc(O)cc(O)c5c(=O)c4O)ccc3OC2CO)ccc1O (mixture of isomers) [DEHYDROSILYLBIN] | Non-toxic | Active | 155 | Dose-dependent effect
2 | COc1cc(C2Oc3cc([C@H]4Oc5cc(O)cc(O)c5C(=O)[C@@H]4O)ccc3OC2CO)ccc1O (mixture of isomers) [SILIBININ] | Non-toxic | Active | 162 | Dose-dependent effect
